Test results taken from ChEMBL document CHEMBL4196022, “Alkynyl-containing phenylthiazoles: Systemically active antibacterial agents effective against methicillin-resistant Staphylococcus aureus (MRSA)” (Eur J Med Chem, 2018).
≈ marks a conversion by molar mass, not a printed value.

How the values were obtained:
[1] = system: Staphylococcus aureus; assay: Antibacterial activity against methicillin-resistant Staphylococcus aureus USA300 after 20 hrs by broth microdilution assay; assay type: functional; conditions: USA300, 20 h
How it was run: (§1)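 Broth microdilution per CLSI in cation-adjusted Mueller Hinton broth. Compounds serially diluted, in triplicate. Incubation at 37 °C for at least 20 hours. MIC taken as the lowest concentration with no visible bacterial growth.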

[2] = system: Staphylococcus aureus; assay: Bactericidal activity against methicillin-resistant Staphylococcus aureus USA300 up to 18 hrs by broth microdilution assay; assay type: functional; conditions: USA300, 18 h, read-out: MBC99.9
[3] = system: Staphylococcus aureus; assay: Ratio of MBC to MIC for methicillin-resistant Staphylococcus aureus USA300; assay type: functional
How it was run: (§2)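 MBC/MIC ratio. […] MBC by plating no-growth wells onto tryptic soy agar at 37 °C for at least 18 h; taken as the concentration giving 99.9% growth inhibition.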

[4] = system: Staphylococcus aureus; assay: Antibacterial activity against methicillin-resistant Staphylococcus aureus NRS107 after 20 hrs by broth microdilution assay; assay type: functional; conditions: NRS107, 20 h; how it was run: as §1
[5] = system: Staphylococcus aureus; assay: Bactericidal activity against methicillin-resistant Staphylococcus aureus NRS107 up to 18 hrs by broth microdilution assay; assay type: functional; conditions: NRS107, 18 h, read-out: MBC99.9
[6] = system: Staphylococcus aureus; assay: Antibacterial activity against methicillin-resistant Staphylococcus aureus NRS119 after 20 hrs by broth microdilution assay; assay type: functional; conditions: NRS119, 20 h; how it was run: as §1
[7] = system: Staphylococcus aureus; assay: Bactericidal activity against methicillin-resistant Staphylococcus aureus NRS119 up to 18 hrs by broth microdilution assay; assay type: functional; conditions: NRS119, 18 h, read-out: MBC99.9
[8] = system: Staphylococcus aureus; assay: Antibacterial activity against methicillin-resistant Staphylococcus aureus NRS123 (USA400) after 20 hrs by broth microdilution assay; assay type: functional; how it was run: as §1
[9] = system: Staphylococcus aureus; assay: Bactericidal activity against methicillin resistant Staphylococcus aureus NRS123 (USA400) up to 18 hrs by broth microdilution assay; assay type: functional; conditions: read-out: MBC99.9
[10] = system: Staphylococcus aureus; assay: Antibacterial activity against vancomycin-resistant Staphylococcus aureus VRS10 after 20 hrs by broth microdilution assay; assay type: functional; conditions: VRS10, 20 h; how it was run: as §1
[11] = system: Staphylococcus aureus; assay: Bactericidal activity against methicillin resistant vancomycin-resistant Staphylococcus aureus VRS10 up to 18 hrs by broth microdilution assay; assay type: functional; conditions: VRS10, 18 h, read-out: MBC99.9
[12] = system: Staphylococcus aureus; assay: Antibacterial activity against vancomycin-resistant Staphylococcus aureus VRS11a after 20 hrs by broth microdilution assay; assay type: functional; how it was run: as §1
[13] = system: Staphylococcus aureus; assay: Bactericidal activity against methicillin resistant vancomycin-resistant Staphylococcus aureus VRS11a up to 18 hrs by broth microdilution assay; assay type: functional; conditions: read-out: MBC99.9
[14] = system: Staphylococcus aureus; assay: Antibacterial activity against vancomycin-resistant Staphylococcus aureus VRS12 after 20 hrs by broth microdilution assay; assay type: functional; conditions: VRS12, 20 h; how it was run: as §1
[15] = system: Staphylococcus aureus; assay: Bactericidal activity against methicillin resistant vancomycin-resistant Staphylococcus aureus VRS12 up to 18 hrs by broth microdilution assay; assay type: functional; conditions: VRS12, 18 h, read-out: MBC99.9
How it was run: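 MBC set up from the MIC plates. Aliquots from wells with no growth spotted onto tryptic soy agar and incubated at 37 °C for at least 18 hours. MBC taken as the lowest concentration giving 99.9% inhibition of bacterial growth.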

[16] = system: Staphylococcus aureus; assay: Potency index, ratio of vancomycin MIC to compound MIC for antibacterial activity against vancomycin-resistant Staphylococcus aureus VRS10; assay type: functional
[17] = system: Staphylococcus aureus; assay: Potency index, ratio of vancomycin MIC to compound MIC for antibacterial activity against vancomycin-resistant Staphylococcus aureus VRS11a; assay type: functional
[18] = system: Staphylococcus aureus; assay: Potency index, ratio of vancomycin MIC to compound MIC for antibacterial activity against vancomycin-resistant Staphylococcus aureus VRS12; assay type: functional
[19] = system: Staphylococcus aureus; assay: Ratio of MBC to MIC for methicillin-resistant Staphylococcus aureus NRS107; assay type: functional; how it was run: as §2
[20] = system: Staphylococcus aureus; assay: Ratio of MBC to MIC for methicillin-resistant Staphylococcus aureus NRS119; assay type: functional; how it was run: as §2
[21] = system: Staphylococcus aureus; assay: Ratio of MBC to MIC for methicillin-resistant Staphylococcus aureus NRS123 (USA400); assay type: functional; how it was run: as §2
[22] = system: Staphylococcus aureus; assay: Ratio of MBC to MIC for vancomycin-resistant Staphylococcus aureus VRS10; assay type: functional; how it was run: as §2
[23] = system: Staphylococcus aureus; assay: Ratio of MBC to MIC for vancomycin-resistant Staphylococcus aureus VRS11a; assay type: functional; how it was run: as §2
[24] = system: Staphylococcus aureus; assay: Ratio of MBC to MIC for vancomycin-resistant Staphylococcus aureus VRS12; assay type: functional; how it was run: as §2
[25] = system: HRT-18 cell line; assay: Cytotoxicity against human HRT18 cells assessed as reduction in cell viability up to 32 ug/ml after 2 hrs by MTS assay; assay type: cell-based; conditions: hrt-18, 2 h
[26] = Selectivity index, ratio of toxic concentration for human HRT18 cells to MIC for methicillin-resistant Staphylococcus aureus; assay type: toxicity; conditions: read-out: Selectivity Index

In the case of `CCCCCCC#Cc1ccc(-c2nc(C)c(/C(C)=N/NC3=NCCN3)s2)cc1`, the MIC [1] is reported as 8 µg/mL (≈ 19.6 µM), the MBC [2] is reported as 16 µg/mL (≈ 39.3 µM) and the Ratio [3] is reported as “<=3”.

`CCCCCCC#Cc1ccc(-c2nc(C)c(/C(C)=N/NC(=N)N)s2)cc1` showed an MIC [4] of 4 µg/mL (≈ 10.5 µM), an MIC [1] of 4 µg/mL (≈ 10.5 µM) and an MBC [2] of 8 µg/mL (≈ 21 µM). For the same compound, the MBC [5] was 8 µg/mL (≈ 21 µM), the MIC [6] was 1 µg/mL (≈ 2.62 µM) and the MBC [7] was 4 µg/mL (≈ 10.5 µM). The MIC [8] was 4 µg/mL (≈ 10.5 µM), the MBC [9] was 4 µg/mL (≈ 10.5 µM) and the MIC [10] was 2 µg/mL (≈ 5.24 µM). It also gave an MBC [11] of 4 µg/mL (≈ 10.5 µM), an MIC [12] of 0.5 µg/mL (≈ 1.31 µM) and an MBC [13] of 2 µg/mL (≈ 5.24 µM). For the same compound, the MIC [14] was 2 µg/mL (≈ 5.24 µM), the MBC [15] was 4 µg/mL (≈ 10.5 µM) and the Ratio [16] was >100. The Ratio [17] was >100, the Ratio [18] was 8 and the Ratio [3] was “<=3”. For the same compound, the Ratio [19] was “<=3”, the Ratio ([20]; read-out: Ratio) was 4 and the Ratio [21] was “<=3”. For the same compound, the Ratio [22] was “<=3”, the Ratio ([23]; read-out: Ratio) was 4 and the Ratio [24] was “<=3”. For the same compound, the Activity [25] was “Non-Toxic” and the selectivity ratio [26] was 7 to 31.

With `C/C(=N\NC1=NCCN1)c1sc(-c2ccc(C#CCC3CCCC3)cc2)nc1C` the MIC [1] was 8 µg/mL (≈ 19.7 µM), the MBC [2] was 32 µg/mL (≈ 78.9 µM) and the Ratio [3] was “<=3”.

With `CCCC#Cc1ccc(-c2nc(C)c(/C(C)=N/NC3=NCCN3)s2)cc1` the MIC [1] was > 64 µg/mL, the MBC [2] was > 64 µg/mL and the Ratio [3] was “<=3”.

In the case of `C/C(=N\NC1=NCCN1)c1sc(-c2ccc(C#CC3CCCCC3)cc2)nc1C`, the MIC [1] is reported as 8 µg/mL (≈ 19.7 µM), the MBC [2] is reported as 8 µg/mL (≈ 19.7 µM) and the Ratio [3] is reported as “<=3”.

Work on `CCCCCC#Cc1ccc(-c2nc(C)c(/C(C)=N/NC3=NCCN3)s2)cc1` yielded an MIC [4] of 16 µg/mL (≈ 40.7 µM), an MIC [1] of 4 µg/mL (≈ 10.2 µM) and an MBC [2] of 8 µg/mL (≈ 20.3 µM). For the same compound, the MBC [5] was 32 µg/mL (≈ 81.3 µM), the MIC [6] was 16 µg/mL (≈ 40.7 µM) and the MBC [7] was 32 µg/mL (≈ 81.3 µM). It also gave an MIC [8] of 16 µg/mL (≈ 40.7 µM), an MBC [9] of 32 µg/mL (≈ 81.3 µM) and an MIC [10] of 8 µg/mL (≈ 20.3 µM). The MBC [11] was 64 µg/mL (≈ 163 µM), the MIC [12] was 8 µg/mL (≈ 20.3 µM) and the MBC [13] was 16 µg/mL (≈ 40.7 µM). For the same compound, the MIC [14] was 16 µg/mL (≈ 40.7 µM), the MBC [15] was 32 µg/mL (≈ 81.3 µM) and the Ratio [16] was >100. The Ratio [17] was >100, the Ratio [18] was >100 and the Ratio [3] was “<=3”. For the same compound, the Ratio [19] was “<=3”, the Ratio [20] was “<=3” and the Ratio [21] was “<=3”. The Ratio [22] was “<=3”, the Ratio [23] was “<=3” and the Ratio [24] was “<=3”.

With `C/C(=N\NC1=NCCN1)c1sc(-c2ccc(C#CC3CCCC3)cc2)nc1C` the MIC [4] was 16 µg/mL (≈ 40.9 µM), the MIC [1] was 4 µg/mL (≈ 10.2 µM) and the MBC [2] was 16 µg/mL (≈ 40.9 µM). It also gave an MBC [5] of 32 µg/mL (≈ 81.7 µM), an MIC [6] of 32 µg/mL (≈ 81.7 µM) and an MBC [7] of 32 µg/mL (≈ 81.7 µM). For the same compound, the MIC [8] was 16 µg/mL (≈ 40.9 µM), the MBC [9] was 32 µg/mL (≈ 81.7 µM) and the MIC [10] was 4 µg/mL (≈ 10.2 µM). For the same compound, the MBC [11] was 8 µg/mL (≈ 20.4 µM), the MIC [12] was 8 µg/mL (≈ 20.4 µM) and the MBC [13] was 8 µg/mL (≈ 20.4 µM). The MIC [14] was 16 µg/mL (≈ 40.9 µM), the MBC [15] was 16 µg/mL (≈ 40.9 µM) and the Ratio [16] was >100. The Ratio [17] was >100, the Ratio [18] was >100 and the Ratio [3] was “<=3”. The Ratio [19] was “<=3”, the Ratio [20] was “<=3” and the Ratio [21] was “<=3”. For the same compound, the Ratio [22] was “<=3”, the Ratio [23] was “<=3” and the Ratio [24] was “<=3”.

With `C/C(=N\NC1=NCCN1)c1sc(-c2ccc(C#CC(C)(C)N)cc2)nc1C` the MIC [1] was > 64 µg/mL, the MBC [2] was > 64 µg/mL and the Ratio [3] was “<=3”.
